Source: PubChem BioAssay
This is one part of a sample in which hits are shown more often than they occur.
UPR CHOP act = activators of apoptotic arm of unfolded protein response (CHOP); AID 449763; 330,000 tested, 0.34% active; activation, % at 10 µM; CHO-CHOP luciferase reporter, UPR activation, luminescence; percent of tunicamycin response over DMSO baseline;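 active means at 10 µM dose, activation of 40% or more, normalized to positive control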
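Assay system: CHO-CHOP cells, stable luciferase reporter of PERK-eIF2a-CHOP signalling / Buffer or medium: F12 plus 10% serum / Compound dosing: one dose, 10 µM in 0.5% DMSO / Times: 6 h compound treatment, 37 °C / Technique: luciferase luminescence / Read-out: % reporter activation, DMSO baseline versus tunicamycin full activation / Benchmarks: tunicamycin and DMSO controls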
PvdQ inh = blocks Pseudomonas aeruginosa PvdQ acylase activity | purified PvdQ acylase, fluorescence plate reader | inhibition, % at 10 µM | 340,000 tested, 0.063% active | AID 488965; in the data active means inhibition above about 30%, passing the limit was not always enough
CHOP inhibitor = inhibitors of CHOP induction in ER stress response; CHO-K1 CHOP-promoter luciferase, tunicamycin-induced, 15-18 h; AID 2732; 220,000 tested, 3.8% active; inhibition, % at 10 µM;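 active means compounds that reduced the stress-induced luciferase reporter signal by more than about 70% of percent inhibition, limit read from the data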
UPR XBP1 act = activators of adaptive arm of unfolded protein response (XBP1). CHO-XBP1 luciferase reporter, IRE1-XBP1 UPR activation, luminescence; percent of tunicamycin response, DMSO as zero. activation, % at 20 µM. 330,000 tested, 0.33% active. AID 463104;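 active means versus positive control, 20 µM dose yields 30% or more activation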
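Material: CHO-XBP1 cells stably carrying IRE1-XBP1-driven luciferase reporter | Medium: F12 with 10% serum | Compound dosing: 20 µM single concentration, DMSO 1% | Incubation: Overnight seeding at 37 °C, 6 h compound treatment at 37 °C | Detection: Steady-Glo luminescence read | Read-out basis: % activation of reporter signal versus tunicamycin and DMSO controls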
CHOP inh conf = confirmation of CHOP induction inhibitors. shares compounds with CHOP inhibitor. CHO-CHOP promoter luciferase reporter, tunicamycin-induced, luminescence. inhibition, % at 10 µM. 2,100 tested, 45% active. AID 504437;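 active means mean of three repeat readings of reporter signal inhibition above a set limit, cut at about 70% in these data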
Large screens that a line does not name were inactive (follow-up assays come after a bar, where shown); ! = not confirmed by another sample.

Cc1ccc(NC2CCCN(C(=O)c3ccnc(Cl)c3)C2)cc1C (centres undefined)	none (no result: CHOP inhibitor)
CCCCC(=O)NC(NC(=S)N1CCCCCC1)C(Cl)(Cl)Cl (centres undefined)	none
O=C(CC(=O)c1ccccc1O)c1ccc(F)cc1	CHOP inhibitor 101 | CHOP inh conf inactive
Cn1nc(-c2ccccc2)c(N2CCCCC2)cc1=O	none
COc1ccccc1N1CC(C(=O)OCC(=O)Nc2c(C)cccc2C)CC1=O (centres undefined)	none (no result: CHOP inhibitor)
CC(C)(C)c1ccc(C(=O)Nc2ccc(CC(=O)O)cc2)o1	CHOP inhibitor 97.7 | CHOP inh conf 92.1
COc1cc(C(=O)Nc2cccc(-c3nc4cc(C)ccc4o3)c2C)cc(OC)c1OC	CHOP inhibitor 108 | CHOP inh conf inactive
COc1cc(/C=C/c2ccc3cccc(O)c3n2)cc(Br)c1OC	UPR XBP1 act 119.8 (no result: CHOP inhibitor)
C[C@@H]1CN(c2c(F)c(N)c3c(=O)c(C(=O)O)cn(C4CC4)c3c2F)C[C@H](C)N1	none (no result: UPR CHOP act, PvdQ inh, UPR XBP1 act)
COc1ccc(CNC(=O)CNC(=O)N2CC(=O)Nc3ccccc32)cc1	none (no result: CHOP inhibitor)
CCOc1cc(N2CCOCC2)c(OCC)cc1NC(=O)c1cc(-c2ccco2)nc2ccccc12	CHOP inhibitor 105 | CHOP inh conf inactive
CCOCCCNC(=O)c1ccc(OC)c(OC2CCN(C(C)C)CC2)c1	none (no result: CHOP inhibitor)
O/N=C/c1cccc[n+]1CCCCCC[n+]1ccccc1/C=N/O	none (no result: CHOP inhibitor)
COc1ccc(C(=O)/C=C/C(=O)N(CC(=O)NCCC(C)C)Cc2cccs2)c(O)c1	CHOP inhibitor 106 (no result: UPR CHOP act, UPR XBP1 act) | CHOP inh conf 113
CCc1ccc(OCC(=O)NC(NC(=S)Nc2ccc(Cl)cc2)C(Cl)(Cl)Cl)cc1 (centres undefined)	CHOP inhibitor 102 | CHOP inh conf 70
Oc1ccc(Br)cc1-c1cc(-c2ccc(Cl)cc2)n[nH]1	CHOP inhibitor 104.4 | CHOP inh conf inactive
CN(C)S(=O)(=O)c1ccc(NC(=O)CN2CCN(c3ccccn3)CC2)cc1	none (no result: CHOP inhibitor)
CCOc1ccccc1-n1nnnc1SCC(=O)Nc1cc(C)on1	none
CC(C)(C)C(=O)Nc1sc2c(c1C#N)CCC2	none
COc1cc(/C=N/NC(=O)Cc2nnc(N)s2)cc(OC)c1OC	none
CC(C)(C)OC(=O)C(Cc1ccc(OC(C)(C)C)cc1)NC(=O)CNC(=O)OCc1ccccc1 (centres undefined)	CHOP inhibitor 74
COc1cccc(C(=O)N2N=C(c3cccc(OC)c3)CC2(O)C(F)(F)F)c1 (centres undefined)	none
O=C(Nc1ccc(F)cc1)N1CCn2c(nc3ccccc32)C1	CHOP inhibitor 98.4 | CHOP inh conf inactive
COC(=O)C(Cc1cnc(Cl)s1)(C(=O)OC)c1ccc([N+](=O)[O-])cc1[N+](=O)[O-]	none
O=C1c2ccccc2C(=O)C12OC2c1ccc(Cl)cc1 (centres undefined)	UPR CHOP act 103, CHOP inhibitor 109 (no result: PvdQ inh) | CHOP inh conf inactive
COC(=O)C(Cc1cnc(Cl)s1)(C(=O)OC)c1ccc(C(F)(F)F)cc1[N+](=O)[O-]	CHOP inhibitor 98 | CHOP inh conf inactive
Cc1cc(Cl)ccc1NC(=O)CSc1nnc(-c2ccncc2)n1Cc1ccco1	none
Cc1[nH]n(-c2ccccc2)c(=O)c1N=Nc1ccccc1O	CHOP inhibitor 105.2 | CHOP inh conf inactive
CCCCCCCC(=O)N/N=C(\C)c1ccc(N)cc1	none (no result: PvdQ inh)
O=C(CCc1nnc(Cc2cccc(C(F)(F)F)c2)o1)NC1CC1	CHOP inhibitor 78.0
O=C(Nc1nc(NC(=O)c2ccco2)n(-c2ccccc2)n1)c1ccccc1	CHOP inhibitor 106.3 | CHOP inh conf inactive
O=S(=O)(c1cccc(-c2n[nH]c(=S)n2C2CCCC2)c1)N1CCOCC1	none
O=C(Nc1nc2ccccc2s1)C1CC(=O)N(c2ccc(Cl)cc2)C1 (centres undefined)	CHOP inhibitor 105.3 | CHOP inh conf inactive
CC(/C=N/Nc1nnc2c(n1)[nH]c1ccccc12)=C\c1ccco1	CHOP inhibitor 107.1 | CHOP inh conf inactive
O=S(=O)(NCCc1csc(-c2cccnc2)n1)c1cccs1	none
O=S(=O)(Nc1ccc(Cl)cc1)c1ccc(N2CCOCC2)c(NC(=S)NCCN2CCOCC2)c1	CHOP inhibitor 80.9
COC(=O)c1c(NC(NC(=O)C(C)(C)C)C(Cl)(Cl)Cl)sc2c1CCC2 (centres undefined)	CHOP inhibitor 78
C(=N\N(Cc1ccccc1)c1ccccc1)/c1ccco1	none
COc1cc(CNC2CCCC2)cc(Cl)c1OCc1ccc(F)cc1	none
Cc1cccc(C)c1NC(=O)COc1ccccc1C(=O)Nc1ccc(Br)cn1	CHOP inhibitor 106.3 | CHOP inh conf 101.5
C[C@H](CO)N1C[C@H](C)[C@@H](CN(C)C(=O)Nc2ccccc2)Oc2ccc(NC(=O)Cc3ccccc3)cc2C1=O	none (no result: CHOP inhibitor)
Cc1cc(Cl)ccc1N=c1ssnc1Cl	CHOP inhibitor 108 | CHOP inh conf inactive
Cc1cccc(C(=O)Nc2ccc(S(=O)(=O)N3CCOCC3)cc2C)c1	none (no result: CHOP inhibitor)
COc1ccc(N2CC(C(=O)Nc3nc4ccc(OC)cc4s3)CC2=O)cc1 (centres undefined)	none (no result: CHOP inhibitor)
CC(C)NC(=O)NC(=O)COC(=O)c1ccc(OC(F)(F)F)cc1	CHOP inhibitor 84.3
Cc1ccccc1N=Nc1ccc(O)c2ncccc12	CHOP inhibitor 105.6 (no result: UPR CHOP act, UPR XBP1 act)
O=C(CC(=O)c1ccccc1O)c1cccc(F)c1	none (no result: CHOP inhibitor) | CHOP inh conf inactive
COc1ccc(NCC(=O)N/N=C/c2c(C)nn(Cc3ccccc3)c2Cl)cc1	none
CNc1nc(N/N=C/c2cc3c(cc2[N+](=O)[O-])OCO3)nc(Nc2ccccc2)n1	CHOP inhibitor 105.8 | CHOP inh conf inactive
Cc1cccc2sc(NC(=O)CCNS(=O)(=O)c3cccs3)nc12	none
C/C(=N\NC(=O)c1cc(-c2ccc(C)s2)[nH]n1)c1ccncc1	none (no result: CHOP inhibitor)
COc1ccc(NC(=O)c2oc3ccccc3c2NC(=O)C(C)(C)C)cc1	CHOP inhibitor 103 | CHOP inh conf inactive
C[C@H]1CN([C@@H](C)CO)C(=O)Cc2cc(NC(=O)CCC(F)(F)F)ccc2O[C@H]1CN(C)CC1CC1	none (no result: CHOP inhibitor)
CC(C)(C)C(=O)NC(NC(=S)Nc1sc2c(c1C#N)CCCC2)C(Cl)(Cl)Cl (centres undefined)	CHOP inhibitor 97 | CHOP inh conf 74
COc1ccc(C2CC(c3ccccc3)=NN2c2ccc(N)cc2)cc1 (centres undefined)	CHOP inhibitor 90.7
O=C(c1cc(-c2ccccc2Cl)on1)N1CCCC1	none (no result: CHOP inhibitor)
C=C(C)COc1ccc(-c2[nH]ncc2-c2ccccc2OC)c(O)c1	CHOP inhibitor 105.5 | CHOP inh conf inactive
O=C(COc1ccccc1Cl)NCc1ccco1	none
Cc1sc(NC(=O)c2cccc([N+](=O)[O-])c2)c(C(N)=O)c1-c1ccc(C(C)(C)C)cc1	CHOP inhibitor 107 | CHOP inh conf 139
O=C(CCl)Nc1ccc(N=Nc2ccccc2)cc1	CHOP inhibitor 103 (no result: UPR CHOP act, UPR XBP1 act) | CHOP inh conf inactive
C[C@H](CO)N1C[C@H](C)[C@@H](CN(C)C(=O)Nc2ccc3c(c2)OCO3)Oc2ccc(NS(=O)(=O)c3ccccc3)cc2C1=O	none (no result: CHOP inhibitor)
Cc1ccc(-n2[nH]c(C)c(C=Nc3ccc(S(=O)(=O)Nc4nccs4)cc3)c2=O)cc1	none (no result: PvdQ inh)
Cc1nn(Cc2ccccc2)c(C)c1/C=N/NC(=O)CNc1cccc(C(F)(F)F)c1	CHOP inhibitor 70
COc1ccccc1CN1CC(C(=O)NC2(c3ccccc3)CC2)CCC1=O (centres undefined)	none (no result: CHOP inhibitor)
CCCOC(=O)c1c(-c2ccccc2)nc(CC)c(C(=O)SCC)c1CCC	none
O=C(CN1C(=O)NC2(CCCC2)C1=O)N1CCN(Cc2ccccc2)CC1	none (no result: CHOP inhibitor)
O=[N+]([O-])c1ccc(S(=O)(=O)Nc2ccncc2)cc1	none (no result: CHOP inhibitor)
Cc1c(C(=O)NN2CCOCC2)oc2ccccc12	none
COc1ccc(C2(C)NC(=O)N(CC(=O)Nc3ccc(-c4nc5ccc(C)cc5s4)cc3)C2=O)cc1 (centres undefined)	CHOP inhibitor 71.5
CCOc1ccc(NC2=C(Cl)C(=O)N(Cc3ccccc3)C2=O)cc1	CHOP inhibitor 105.3 | CHOP inh conf inactive
COCCn1c(C)cc(C2=NNC(=Nc3ccc(Cl)cc3Cl)SC2)c1C	none
